Experimental data: ChEMBL document CHEMBL3259660, “Haloemodin as novel antibacterial agent inhibiting DNA gyrase and bacterial topoisomerase I” (J Med Chem, 2014)
Values after ≈ are worked out from the molar mass of the structure shown. Active and inactive are the calls of the source. No cut-off for these calls is given here.

Tests used:
[1] = system: Staphylococcus aureus; experiment: In vivo antibacterial activity against Staphylococcus aureus in New zealand rabbit keratitis model assessed as suppression of conjuctival congestion, conjuctival chemosis, infiltration, operative ulcer area and depth at 3 mg/ml administered topically every 4 hrs for four doses every day for 10 days starting 24 hrs post-infection by slit lamp biomicroscopy; format: functional, organism-based
How it was run: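 NZW rabbits (2.0−3.0 kg), anesthetized with iv sodium pentobarbital 30 mg/kg, given intracorneal S. aureus (about 7.5 × 10^6 CFU) from an overnight LB culture. Starting 24 h post-infection, 30 μL drops applied topically per eye every 4 h, four doses daily (8 a.m.–8 p.m.), for 10 days, masked. Test compound in PEG–water (1:1). Slit-lamp biomicroscopy before and after.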

[2] = system: Pseudomonas aeruginosa; experiment: Antibacterial activity against Pseudomonas aeruginosa assessed as growth inhibition by agar dilution assay; format: functional
How it was run: (§1)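 CLSI agar dilution MIC against aerobic and anaerobic strains. Test compounds were dissolved in DMSO and reference antibiotics in sterile water. MIC was taken as the lowest concentration showing no bacterial growth. Each MIC was determined at least twice on separate days, and the higher value was reported. E. coli PQ 37 was cultured in LA medium.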

[3] = system: Pseudomonas aeruginosa; experiment: Antibacterial activity against Pseudomonas aeruginosa ATCC 27853 assessed as growth inhibition by agar dilution assay; format: functional
How it was run: (§2)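 Agar dilution MIC per CLSI (aerobic and anaerobic methods); compounds dissolved in DMSO, reference antibiotics in sterile water. MIC taken as lowest concentration with no visible growth; determined at least twice on separate days, higher value reported. Clinical isolate ranges summarized as MIC50/MIC90.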

[4] = system: Escherichia coli; experiment: Antibacterial activity against Escherichia coli ATCC 25922 assessed as growth inhibition by agar dilution assay; format: functional; how it was run: as §2
[5] = system: Staphylococcus aureus; experiment: microbe, parasite or virus in culture; format: functional; conditions: ATCC 6538
[6] = Cytotoxicity against CHL cells assessed as cell viability after 24 hrs by MTT assay; format: cell-based, Cricetulus griseus; conditions: chinese hamster
How it was run: (§3)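 CHL fibroblasts seeded at about 5 × 10^4 cells/mL, incubated overnight at 37 °C, 5% CO2, then exposed to compound at different concentrations for 24 h. Viability read by MTT, absorbance at 570 nm, relative to cells in medium alone (100%). Triplicate.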

[7] = Cytotoxicity against CHL cells assessed as cell viability at 0.256 mg/ml after 24 hrs by MTT assay; format: cell-based, Cricetulus griseus; conditions: chinese hamster, read-out: Activity; how it was run: as §3
[8] = system: Brevibacillus laterosporus; experiment: Antibacterial activity against Brevibacillus laterosporus ATCC 64 assessed as growth inhibition by agar dilution assay; format: functional
[9] = system: Staphylococcus aureus; experiment: Antibacterial activity against Staphylococcus aureus ATCC 29213 assessed as growth inhibition by agar dilution assay; format: functional; how it was run: as §2
[10] = system: Bacillus cereus; experiment: Antibacterial activity against Bacillus cereus ATCC 10231 assessed as growth inhibition by agar dilution assay; format: functional
[11] = system: Staphylococcus aureus; experiment: Antibacterial activity against methicillin-resistant Staphylococcus aureus assessed as growth inhibition by agar dilution assay; format: functional; how it was run: as §1
[12] = system: Staphylococcus epidermidis; experiment: Antibacterial activity against methicillin-sensitive Staphylococcus epidermidis assessed as growth inhibition by agar dilution assay; format: functional; how it was run: as §2
[13] = system: Staphylococcus epidermidis; experiment: Antibacterial activity against methicillin-resistant Staphylococcus epidermidis assessed as growth inhibition by agar dilution assay; format: functional; how it was run: as §1
[14] = system: Staphylococcus aureus; experiment: Antibacterial activity against methicillin-sensitive Staphylococcus aureus assessed as growth inhibition by agar dilution assay; format: functional; how it was run: as §2
[15] = system: Streptococcus pneumoniae; experiment: Antibacterial activity against Streptococcus pneumoniae assessed as growth inhibition by agar dilution assay; format: functional; how it was run: as §2
[16] = system: Streptococcus pneumoniae; experiment: Antibacterial activity against Streptococcus pneumoniae ATCC 49619 assessed as growth inhibition by agar dilution assay; format: functional; how it was run: as §2
[17] = system: Bacteroides fragilis; experiment: Antibacterial activity against Bacteroides fragilis assessed as growth inhibition by agar dilution assay; format: functional; how it was run: as §2
[18] = system: Bacteroides fragilis; experiment: Antibacterial activity against Bacteroides fragilis ATCC 25285 assessed as growth inhibition by agar dilution assay; format: functional; how it was run: as §2

Structure (SMILES) | MIC [3] | MIC [4] | MIC [5] | MIC [8] | MIC [9] | MIC [10] | viability at 24 h, 0.256 mg/ml [7] | further results
CC1COc2c(N3CCN(C)CC3)c(F)cc3c(=O)c(C(=O)O)cn1c23 (stereo not drawn) |  |  |  |  |  |  |  | inhibition [1]: Active
CCN1CCN(C(=O)N[C@@H](C(=O)N[C@@H]2C(=O)N3[C@@H]2SC(C)(C)[C@@H]3C(=O)[O-])c2ccccc2)C(=O)C1=O.[Na+] [PIPERACILLIN SODIUM] | 4 µg/mL | 4 µg/mL |  |  |  |  |  | MIC [2]: 2 µg/mL
Cc1c(Cl)c(O)c2c(c1Cl)C(=O)c1c(Cl)c(O)cc(O)c1C2=O | > 256 µg/mL | > 256 µg/mL | 8 µg/mL (≈ 21.4 µM) | 8 µg/mL (≈ 21.4 µM) | 16 µg/mL (≈ 42.8 µM) | 8 µg/mL (≈ 21.4 µM) | > 75% | IC90 at 24 h [6]: 256 µg/mL (≈ 685 µM)
CO[C@@]1(NC(=O)Cc2cccs2)C(=O)N2C(C(=O)[O-])=C(COC(N)=O)CS[C@@H]21.[Na+] [CEFOXITIN SODIUM] |  |  |  |  | 2 µg/mL |  |  | MIC [11]: 128 µg/mL; MIC [12]: 1 µg/mL; MIC [13]: 128 µg/mL; MIC [14]: 0.5 µg/mL
CN[C@H](CC(C)C)C(=O)N[C@H]1C(=O)N[C@@H](CC(N)=O)C(=O)N[C@H]2C(=O)N[C@H]3C(=O)N[C@H](C(=O)N[C@H](C(=O)O)c4cc(O)cc(O)c4-c4cc3ccc4O)[C@H](O)c3ccc(c(Cl)c3)Oc3cc2cc(c3O[C@@H]2O[C@H](CO)[C@@H](O)[C@H](O)[C@H]2O[C@H]2C[C@](C)(N)[C@H](O)[C@H](C)O2)Oc2ccc(cc2Cl)[C@H]1O.Cl [VANCOMYCIN HYDROCHLORIDE] |  |  |  | 2 µg/mL |  | 2 µg/mL |  | 
CC1(C)S[C@@H]2[C@H](NC(=O)Cc3ccccc3)C(=O)N2[C@H]1C(=O)[O-].[Na+] [PENICILLIN G SODIUM] |  |  |  |  |  |  |  | MIC [15]: 8 µg/mL; MIC [16]: 0.25 µg/mL
CCC[C@@H]1C[C@@H](C(=O)N[C@@H]([C@H]2O[C@H](SC)[C@H](OP(=O)(O)O)[C@@H](O)[C@H]2O)[C@H](C)Cl)N(C)C1 [CLINDAMYCIN PHOSPHATE] |  |  |  |  |  |  |  | MIC [17]: 0.03 µg/mL; MIC [18]: 0.5 µg/mL

The next lines start with results.

MIC [3] | MIC [4] | MIC [5] | MIC [8] | MIC [9] | MIC [10] | Structure (SMILES) | viability at 24 h, 0.256 mg/ml [7] | further results
> 256 µg/mL | > 256 µg/mL | 8 µg/mL (≈ 18.7 µM) | 8 µg/mL (≈ 18.7 µM) | 16 µg/mL (≈ 37.4 µM) | 8 µg/mL (≈ 18.7 µM) | Cc1cc(O)c2c(c1)C(=O)c1c(Br)c(O)c(Br)c(O)c1C2=O | > 75% | IC90 at 24 h [6]: 128 µg/mL (≈ 299 µM)
> 256 µg/mL | > 256 µg/mL | 8 µg/mL (≈ 12.3 µM) | 8 µg/mL (≈ 12.3 µM) | 16 µg/mL (≈ 24.7 µM) | 8 µg/mL (≈ 12.3 µM) | Cc1cc2c(c(O)c1I)C(=O)c1c(O)c(I)c(O)c(I)c1C2=O | > 75% | IC90 at 24 h [6]: 128 µg/mL (≈ 198 µM)
> 256 µg/mL | > 256 µg/mL | 32 µg/mL (≈ 74.3 µM) | 32 µg/mL (≈ 74.3 µM) | 64 µg/mL (≈ 149 µM) | 32 µg/mL (≈ 74.3 µM) | Cc1cc(O)c2c(c1)C(=O)c1c(Cl)c(O)c(I)c(O)c1C2=O | > 75% | 
> 256 µg/mL | > 256 µg/mL | 16 µg/mL (≈ 40.4 µM) | 16 µg/mL (≈ 40.4 µM) | 32 µg/mL (≈ 80.8 µM) | 16 µg/mL (≈ 40.4 µM) | Cc1cc(O)c2c(c1)C(=O)c1cc(O)c(I)c(O)c1C2=O | > 75% | 
